Results as given in ChEMBL document CHEMBL4627405, “A Venomics Approach Coupled to High-Throughput Toxin Production Strategies Identifies the First Venom-Derived Melanocortin Receptor Agonists” (J Med Chem, 2020).
Active and inactive are the calls of the source. No cut-off for these calls is given here. Positions of bridges follow the written chain, without caps; N, C: chain ends. Residues, ends and D or L forms follow the SMILES beside them.

Assays:
[1] = biological target: Sodium channel protein type 3 subunit alpha (Homo sapiens) (UniProt Q9NY46); assay: Inhibition of human NaV1.3 at 100 uM
Method in brief: (§1)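 Two-electrode voltage clamp of oocytes injected with 50 nl cRNA (1 ng/nl) and recorded 1–4 days later at 18–22 °C. Bath was 96 mM NaCl, 2 mM KCl, 1.8 mM CaCl2, 2 mM MgCl2, 5 mM HEPES pH 7.4. Toxin was applied to the bath at 100 µM. Currents were evoked by 100 ms depolarisation to the voltage of maximal sodium current, filtered at 2 kHz and sampled at 20 kHz.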

[2] = biological target: Sodium channel protein type 2 subunit alpha (Homo sapiens) (UniProt Q99250); assay: Inhibition of human NaV1.2 at 100 uM; method in brief: as §1
[3] = biological target: Sodium channel protein type 1 subunit alpha (Homo sapiens) (UniProt P35498); assay: Inhibition of human NaV1.1 at 100 uM; method in brief: as §1
[4] = biological target: T1, Melanocyte-stimulating hormone receptor (Homo sapiens, UniProt Q01726); assay: Activity at N-terminal HA-tagged and C-terminal FLAG-tagged human MC1R expressed in HEK293 cells assessed as potentiation of alpha-MSH-induced cAMP accumulation at 100 uM incubated for 3 hrs by luciferase reporter gene assay; format: functional, cell-based
Target sequence in this assay (Q01726 whole entry, looked up): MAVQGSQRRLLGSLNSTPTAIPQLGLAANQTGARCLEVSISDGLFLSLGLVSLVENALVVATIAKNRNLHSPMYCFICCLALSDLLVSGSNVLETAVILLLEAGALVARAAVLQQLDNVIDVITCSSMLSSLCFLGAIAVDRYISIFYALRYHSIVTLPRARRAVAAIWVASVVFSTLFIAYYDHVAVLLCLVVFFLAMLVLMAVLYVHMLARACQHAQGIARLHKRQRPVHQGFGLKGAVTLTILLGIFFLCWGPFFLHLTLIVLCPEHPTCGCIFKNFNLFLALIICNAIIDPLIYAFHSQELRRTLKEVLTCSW

[5] = biological target: T2, Melanocortin receptor 4 (Homo sapiens, UniProt P32245); assay: Agonist activity at human MC4R expressed in HEK293 cells assessed as stimulation of cAMP accumulation at 100 uM incubated for 3 hrs by luciferase reporter gene assay; format: functional, cell-based
[6] = biological target: T1, Melanocyte-stimulating hormone receptor; assay: Agonist activity at N-terminal HA-tagged and C-terminal FLAG-tagged human MC1R expressed in HEK293 cells assessed as stimulation of cAMP accumulation at 100 uM incubated for 3 hrs by luciferase reporter gene assay; format: functional, cell-based
Target sequence in this assay (Q01726 whole entry, looked up): as above

[7] = tested on: HEK293; assay: Effect on cAMP production in HEK293 cells at 100 uM incubated for 3 hrs by luciferase reporter gene assay; format: functional, cell-based; details: Homo sapiens
[8] = biological target: Melanocortin receptor 5 (Homo sapiens, UniProt P33032); assay: Displacement of [125I]-NDP-alpha-MSH from human MC5R expressed in CHO-K1 cell membranes incubated for 3 hrs by top-count beta counting
Method in brief: (§2)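 Membranes were from CHO cells stably expressing hMC1R, hMC4R or hMC5R, or from HEK293 cells expressing hMC3R. Competition used 50 pM 125I-NDP-α-MSH with varied competitor, 3 h at room temperature, in 25 mM HEPES pH 7.4, 1 mM MgCl2, 1 mM CaCl2, 0.2 g/L BSA. Nonspecific binding was set with 1 µM NDP-α-MSH. Samples were filtered on PEI-treated GF/C and scintillation counted. At least three experiments in duplicate, mean ± SEM.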

[9] = biological target: T2, Melanocortin receptor 4; assay: Displacement of [125I]-NDP-alpha-MSH from human MC4R expressed in CHO-K1 cell membranes incubated for 3 hrs by top-count beta counting; method in brief: as §2
[10] = biological target: T1, Melanocyte-stimulating hormone receptor; assay: Displacement of [125I]-NDP-alpha-MSH from human MC1R expressed in CHO-K1 cell membranes incubated for 3 hrs by top-count beta counting; method in brief: as §2
Target sequence in this assay (Q01726 whole entry): as the sequence (Q01726 whole entry, looked up) above

[11] = biological target: T2, Melanocortin receptor 4; assay: Displacement of [125I]-NDP-alpha-MSH from human MC4R expressed in CHO-K1 cell membranes incubated for 3 hrs by top-count beta counting relative to control; details: concentration not given here; method in brief: as §2
[12] = biological target: Sodium channel protein type 4 subunit alpha (Homo sapiens) (UniProt P35499); assay: Inhibition of human NaV1.4 at 100 uM; method in brief: as §1
[13] = biological target: Sodium channel protein type 5 subunit alpha (Homo sapiens, UniProt Q14524); assay: Inhibition of human NaV1.5 at 100 uM; method in brief: as §1
[14] = biological target: Sodium channel protein type 8 subunit alpha (Homo sapiens) (UniProt Q9UQD0); assay: Inhibition of human NaV1.6 at 100 uM; method in brief: as §1
[15] = biological target: Potassium voltage-gated channel subfamily A member 1 (Homo sapiens) (UniProt Q09470); assay: Inhibition of human Kv1.1 at 100 uM
Method in brief: (§3)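 Potassium currents were recorded by two-electrode voltage clamp in oocytes 1–4 days after injecting 50 nl cRNA (1 ng/nl), at 18–22 °C. Bath was 96 mM NaCl, 2 mM KCl, 1.8 mM CaCl2, 2 mM MgCl2, 5 mM HEPES pH 7.4. Toxin was bath-applied at 100 µM. Currents were filtered at 0.5 kHz and sampled at 2 kHz.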

[16] = biological target: Potassium voltage-gated channel subfamily A member 2 (Homo sapiens) (UniProt P16389); assay: Inhibition of human Kv1.2 at 100 uM; method in brief: as §3
[17] = biological target: Potassium voltage-gated channel subfamily A member 3 (Homo sapiens) (UniProt P22001); assay: Inhibition of human Kv1.3 at 100 uM; method in brief: as §3
[18] = biological target: Potassium voltage-gated channel subfamily A member 4 (Homo sapiens) (UniProt P22459); assay: Inhibition of human Kv1.4 at 100 uM; method in brief: as §3
[19] = biological target: Potassium voltage-gated channel subfamily A member 5 (Homo sapiens) (UniProt P22460); assay: Inhibition of human Kv1.5 at 100 uM; method in brief: as §3
[20] = biological target: Potassium voltage-gated channel subfamily A member 6 (Homo sapiens) (UniProt P17658); assay: Inhibition of human Kv1.6 at 100 uM; method in brief: as §3
[21] = biological target: Potassium voltage-gated channel subfamily B member 1 (Homo sapiens) (UniProt Q14721); assay: Inhibition of human Kv2.1 at 100 uM; method in brief: as §3
[22] = biological target: Voltage-gated potassium channel KCNC1 (Homo sapiens) (UniProt P48547); assay: Inhibition of human Kv3.1 at 100 uM; method in brief: as §3
[23] = biological target: A-type voltage-gated potassium channel KCND3 (Homo sapiens, UniProt Q9UK17); assay: Inhibition of human Kv4.3 at 100 uM; method in brief: as §3
[24] = biological target: Potassium voltage-gated channel subfamily KQT member 1 (Homo sapiens, UniProt P51787); assay: Inhibition of human Kv7.1 at 100 uM; method in brief: as §3
[25] = biological target: Potassium voltage-gated channel subfamily KQT member 3 (Homo sapiens) (UniProt O43525); assay: Inhibition of human Kv7.3 at 100 uM; method in brief: as §3
[26] = biological target: Voltage-gated delayed rectifier potassium channel KCNH1 (Homo sapiens) (UniProt O95259); assay: Inhibition of human Kv10.1 at 100 uM; method in brief: as §3
[27] = biological target: Voltage-gated inwardly rectifying potassium channel KCNH2 (Homo sapiens, UniProt Q12809); assay: Inhibition of human Kv11.1 at 100 uM; method in brief: as §3
[28] = biological target: G protein-activated inward rectifier potassium channel 1 (Homo sapiens) (UniProt P48549); assay: Inhibition of human GIRK1 at 100 uM
Method in brief: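 Two-electrode voltage clamp of cRNA-injected oocytes at 18–22 °C, holding at −70 mV. Oocytes were superfused with high-K+ solution (96 mM KCl, 2 mM NaCl, 1 mM MgCl2, 1.8 mM CaCl2, 5 mM HEPES pH 7.5). Toxin was applied to the bath at 100 µM. Currents were filtered at 0.05 kHz and sampled at 0.1 kHz.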

[29] = biological target: Voltage-dependent T-type calcium channel subunit alpha-1I (Homo sapiens) (UniProt Q9P0X4); assay: Inhibition of human Cav3.3 at 100 uM
Method in brief: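 Oocyte two-electrode voltage clamp at 18–22 °C, 1–4 days after cRNA injection (50 nl, 1 ng/nl). Toxin was bath-applied at 100 µM. Currents were carried by 10 mM Ba2+ and elicited by 200 ms depolarisations from −90 mV to between −50 and +30 mV, filtered at 0.5 kHz and sampled at 2 kHz.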

[30] = biological target: Acetylcholine receptor; alpha1/beta1/delta/gamma (Homo sapiens) (UniProt P02708+P07510+P11230+Q07001); assay: Inhibition of human nAChR alpha1(2)beta1gammadelta; format: protein-complex assay
[31] = biological target: Neuronal acetylcholine receptor subunit alpha-7 (Homo sapiens) (UniProt P36544); assay: Inhibition of human nAChR alpha7
[32] = biological target: Sodium channel protein type 10 subunit alpha (Homo sapiens) (UniProt Q9Y5Y9); assay: Inhibition of human NaV1.8 at 100 uM
[33] = biological target: Melanocortin receptor 3 (Homo sapiens, UniProt P41968); assay: Displacement of [125I]-NDP-alpha-MSH from human MC3R expressed in HEK293 cell membranes incubated for 3 hrs by top-count beta counting
[34] = biological target: T2, Melanocortin receptor 4; assay: Antagonist activity at human MC4R transiently expressed in HEK293 cells assessed as reduction in alpha-MSH-induced cAMP accumulation at 100 uM incubated for 3 hrs by luciferase reporter gene assay

T2 sequence (P32245 whole entry): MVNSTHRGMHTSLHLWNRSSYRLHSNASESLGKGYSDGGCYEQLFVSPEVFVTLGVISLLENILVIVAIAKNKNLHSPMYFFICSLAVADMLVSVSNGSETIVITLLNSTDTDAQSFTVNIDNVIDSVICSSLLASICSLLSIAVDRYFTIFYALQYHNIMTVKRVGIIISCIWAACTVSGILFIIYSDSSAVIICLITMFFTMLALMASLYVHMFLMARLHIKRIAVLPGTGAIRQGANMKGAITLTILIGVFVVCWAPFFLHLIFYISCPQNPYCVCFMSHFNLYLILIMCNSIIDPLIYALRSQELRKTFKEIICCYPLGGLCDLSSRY
Sequence of Sodium channel protein type 4 subunit alpha (Homo sapiens) (P35499 whole entry, looked up): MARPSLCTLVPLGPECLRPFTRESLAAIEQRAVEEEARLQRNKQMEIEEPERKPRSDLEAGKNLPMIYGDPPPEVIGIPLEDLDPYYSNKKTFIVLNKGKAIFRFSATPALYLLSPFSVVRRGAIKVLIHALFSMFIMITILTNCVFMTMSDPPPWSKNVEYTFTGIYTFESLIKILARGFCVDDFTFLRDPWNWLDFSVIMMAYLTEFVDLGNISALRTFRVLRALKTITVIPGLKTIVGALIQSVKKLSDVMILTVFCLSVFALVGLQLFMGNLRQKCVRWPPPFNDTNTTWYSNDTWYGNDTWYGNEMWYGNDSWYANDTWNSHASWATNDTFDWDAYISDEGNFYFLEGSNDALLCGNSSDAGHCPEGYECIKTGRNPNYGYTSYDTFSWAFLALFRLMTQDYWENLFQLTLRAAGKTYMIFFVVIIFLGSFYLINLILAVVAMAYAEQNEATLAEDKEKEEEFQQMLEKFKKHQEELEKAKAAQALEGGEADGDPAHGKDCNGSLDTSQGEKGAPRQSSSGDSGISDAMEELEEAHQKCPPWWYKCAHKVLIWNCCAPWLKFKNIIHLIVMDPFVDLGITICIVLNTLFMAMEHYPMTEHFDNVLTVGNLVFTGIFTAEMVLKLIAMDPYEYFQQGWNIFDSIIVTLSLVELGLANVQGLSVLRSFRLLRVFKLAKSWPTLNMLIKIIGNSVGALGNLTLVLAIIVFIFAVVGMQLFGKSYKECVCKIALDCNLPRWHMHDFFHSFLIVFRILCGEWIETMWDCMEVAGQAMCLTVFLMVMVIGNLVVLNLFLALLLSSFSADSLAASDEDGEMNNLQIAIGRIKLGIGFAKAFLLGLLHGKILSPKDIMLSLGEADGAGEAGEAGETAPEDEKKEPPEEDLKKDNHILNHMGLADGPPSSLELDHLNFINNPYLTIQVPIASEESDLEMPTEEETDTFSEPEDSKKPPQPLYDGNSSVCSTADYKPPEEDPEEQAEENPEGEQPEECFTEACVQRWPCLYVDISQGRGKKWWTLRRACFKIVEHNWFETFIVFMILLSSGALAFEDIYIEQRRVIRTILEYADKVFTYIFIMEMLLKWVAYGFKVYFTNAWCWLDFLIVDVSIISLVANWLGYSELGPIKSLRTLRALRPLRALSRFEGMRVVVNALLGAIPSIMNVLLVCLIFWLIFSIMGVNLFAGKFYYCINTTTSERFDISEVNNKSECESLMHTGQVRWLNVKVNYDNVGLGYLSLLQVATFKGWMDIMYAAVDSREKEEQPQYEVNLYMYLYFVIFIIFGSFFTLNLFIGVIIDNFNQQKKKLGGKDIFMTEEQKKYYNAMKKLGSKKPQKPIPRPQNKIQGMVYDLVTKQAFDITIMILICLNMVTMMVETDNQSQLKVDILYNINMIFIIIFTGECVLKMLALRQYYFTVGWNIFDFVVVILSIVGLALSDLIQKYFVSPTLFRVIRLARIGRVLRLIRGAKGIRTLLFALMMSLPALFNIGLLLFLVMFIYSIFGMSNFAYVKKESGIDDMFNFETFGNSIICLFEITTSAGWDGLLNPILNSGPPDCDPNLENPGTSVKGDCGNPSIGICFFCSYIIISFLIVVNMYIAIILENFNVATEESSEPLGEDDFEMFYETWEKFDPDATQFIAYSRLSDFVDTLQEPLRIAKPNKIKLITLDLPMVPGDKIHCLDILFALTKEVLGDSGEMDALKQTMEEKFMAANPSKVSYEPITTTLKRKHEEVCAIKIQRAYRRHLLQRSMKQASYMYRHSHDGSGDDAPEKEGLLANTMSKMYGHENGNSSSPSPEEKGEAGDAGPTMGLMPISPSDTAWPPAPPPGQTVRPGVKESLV
Sequence of Sodium channel protein type 10 subunit alpha (Homo sapiens) (Q9Y5Y9 whole entry, looked up): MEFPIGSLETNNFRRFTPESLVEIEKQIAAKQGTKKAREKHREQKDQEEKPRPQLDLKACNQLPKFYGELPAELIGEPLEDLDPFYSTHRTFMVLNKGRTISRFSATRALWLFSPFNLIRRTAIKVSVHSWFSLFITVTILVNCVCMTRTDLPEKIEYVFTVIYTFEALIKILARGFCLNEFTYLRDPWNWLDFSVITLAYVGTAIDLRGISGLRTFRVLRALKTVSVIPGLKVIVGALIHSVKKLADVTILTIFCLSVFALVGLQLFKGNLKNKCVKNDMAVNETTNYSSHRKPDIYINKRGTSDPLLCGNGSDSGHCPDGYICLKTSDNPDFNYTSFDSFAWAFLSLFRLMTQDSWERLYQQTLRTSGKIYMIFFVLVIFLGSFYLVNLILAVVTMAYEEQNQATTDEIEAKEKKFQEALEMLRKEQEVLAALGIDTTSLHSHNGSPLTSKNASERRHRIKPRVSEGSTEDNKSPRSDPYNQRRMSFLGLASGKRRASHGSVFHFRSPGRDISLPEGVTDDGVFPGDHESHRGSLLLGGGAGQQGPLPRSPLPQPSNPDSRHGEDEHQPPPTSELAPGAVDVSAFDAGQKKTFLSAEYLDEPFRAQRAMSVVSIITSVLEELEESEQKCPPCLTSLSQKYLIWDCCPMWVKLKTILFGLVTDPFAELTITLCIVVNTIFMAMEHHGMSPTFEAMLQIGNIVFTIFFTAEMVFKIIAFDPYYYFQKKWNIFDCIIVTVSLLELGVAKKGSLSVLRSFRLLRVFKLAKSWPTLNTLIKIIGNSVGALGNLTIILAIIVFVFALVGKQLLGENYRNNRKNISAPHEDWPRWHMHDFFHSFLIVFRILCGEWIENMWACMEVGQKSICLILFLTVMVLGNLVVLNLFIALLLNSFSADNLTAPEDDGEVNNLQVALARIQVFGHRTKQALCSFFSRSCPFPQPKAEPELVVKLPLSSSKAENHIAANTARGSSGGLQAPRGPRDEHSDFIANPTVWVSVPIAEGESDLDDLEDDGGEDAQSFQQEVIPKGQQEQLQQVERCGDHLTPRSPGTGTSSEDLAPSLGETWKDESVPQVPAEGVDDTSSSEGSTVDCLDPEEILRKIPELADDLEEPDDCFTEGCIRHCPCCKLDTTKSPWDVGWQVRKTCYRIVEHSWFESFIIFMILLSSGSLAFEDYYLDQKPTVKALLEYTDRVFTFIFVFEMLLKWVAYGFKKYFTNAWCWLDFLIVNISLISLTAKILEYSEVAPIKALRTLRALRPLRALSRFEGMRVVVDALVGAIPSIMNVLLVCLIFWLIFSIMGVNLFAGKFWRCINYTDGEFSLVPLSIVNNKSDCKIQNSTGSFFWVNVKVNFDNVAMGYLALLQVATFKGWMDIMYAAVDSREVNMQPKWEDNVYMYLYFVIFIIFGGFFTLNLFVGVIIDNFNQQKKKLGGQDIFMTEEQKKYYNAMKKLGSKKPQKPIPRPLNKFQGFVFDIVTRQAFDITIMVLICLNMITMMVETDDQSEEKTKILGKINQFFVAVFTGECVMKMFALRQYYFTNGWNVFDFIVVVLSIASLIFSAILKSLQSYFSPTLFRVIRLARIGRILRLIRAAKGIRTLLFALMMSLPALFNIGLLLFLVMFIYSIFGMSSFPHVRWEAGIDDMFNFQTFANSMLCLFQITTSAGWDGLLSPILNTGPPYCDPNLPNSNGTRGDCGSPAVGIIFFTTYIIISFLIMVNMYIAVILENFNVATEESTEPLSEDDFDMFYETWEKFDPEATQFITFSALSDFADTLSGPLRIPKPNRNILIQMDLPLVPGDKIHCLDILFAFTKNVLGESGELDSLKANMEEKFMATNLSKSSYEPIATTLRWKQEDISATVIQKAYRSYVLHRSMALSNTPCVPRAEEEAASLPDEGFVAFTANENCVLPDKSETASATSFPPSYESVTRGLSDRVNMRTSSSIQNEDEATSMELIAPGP
Sequence of Melanocortin receptor 3 (P41968 whole entry): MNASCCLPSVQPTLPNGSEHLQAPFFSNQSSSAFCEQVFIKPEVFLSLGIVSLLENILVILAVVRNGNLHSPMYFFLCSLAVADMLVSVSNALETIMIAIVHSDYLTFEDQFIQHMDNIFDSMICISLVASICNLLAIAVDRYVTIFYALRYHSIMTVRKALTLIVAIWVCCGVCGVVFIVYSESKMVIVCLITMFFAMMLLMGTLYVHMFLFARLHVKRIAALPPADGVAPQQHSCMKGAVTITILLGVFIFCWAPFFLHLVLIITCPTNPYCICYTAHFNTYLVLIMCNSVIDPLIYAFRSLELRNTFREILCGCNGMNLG

| SMILES | inhibition [1] | inhibition [2] | inhibition [3] | Activity [4] | Activity [5] | Activity [6] | Activity [7] | Ki [8] [µM] | Ki [9] [µM] | Ki [10] [µM] | inhibition [11] [%] | inhibition [12] | inhibition (INH) [13] | inhibition [14] | inhibition [15] | inhibition [16] | inhibition [17] | inhibition [18] | inhibition [19] | inhibition [20] | further results |
| --- | --- | --- | --- | --- | --- | --- | --- | --- | --- | --- | --- | --- | --- | --- | --- | --- | --- | --- | --- | --- | --- |
| CC[C@H](C)[C@@H]1NC(=O)[C@H](C)NC(=O)[C@H](CCCCN)NC(=O)[C@H](CC(C)C)NC(=O)[C@@H]2CSSC[C@@H](C(=O)O)NC(=O)[C@H](CCCCN)NC(=O)[C@@H]3CSSC[C@H](NC(=O)[C@H](CCC(=O)O)NC(=O)[C@H](C(C)C)NC(=O)[C@H](CO)NC(=O)[C@H](C)NC(=O)[C@H](CO)NC(=O)[C@@H](NC(=O)[C@H](CCCNC(=N)N)NC(=O)[C@H](CCSC)NC(=O)[C@H](CC(=O)O)NC(=O)[C@H](CCSC)NC(=O)[C@@H](N)CCC(N)=O)CSSC[C@H](NC(=O)[C@H](CCCCN)NC(=O)CNC(=O)[C@H](Cc4ccccc4)NC(=O)[C@H]([C@@H](C)CC)NC(=O)[C@H](CO)NC(=O)CNC1=O)C(=O)N[C@@H](CCSC)C(=O)N[C@@H](CC(N)=O)C(=O)N[C@@H](CCCCN)C(=O)N[C@@H](CCCCN)C(=O)N3)C(=O)N[C@@H](CCCCN)C(=O)N[C@@H](CCC(N)=O)C(=O)N[C@@H](CCCCN)C(=O)N2 (H-QMDMRCSASVECKQKCLKAIGSIFGKCMNKKCKC-OH; disulfide 6-27, 12-32, 16-34) | inactive | inactive | inactive | Active | inactive | Active | inactive | 2.2 | 2.6 | 2.9 | 86 | inactive | Not Active | inactive | inactive | inactive | inactive | inactive | inactive | inactive | inhibition [21]: inactive; inhibition [22]: inactive; inhibition (INH) [23]: Not Active; inhibition (INH) [24]: Not Active; inhibition [25]: inactive; inhibition [26]: inactive; inhibition (INH) [27]: Not Active; inhibition [28]: inactive; inhibition [29]: inactive; inhibition [30]: inactive; inhibition [31]: inactive; inhibition [32]: inactive; Ki [33]: 3.9 µM; Activity [34]: inactive |
| CC[C@H](C)[C@@H]1NC(=O)[C@@H]2CCCN2C(=O)CNC(=O)[C@H](CO)NC(=O)[C@@H]2CSSC[C@@H]3NC(=O)[C@H]([C@@H](C)O)NC(=O)CNC(=O)[C@H](CSSC[C@H](NC(=O)[C@@H](N)CCCNC(=N)N)C(=O)N[C@@H](CC(C)C)C(=O)N[C@@H](Cc4cnc[nH]4)C(=O)N[C@@H](C)C(=O)NCC(=O)N[C@@H](C)C(=O)N[C@@H](C)C(=O)N2)NC(=O)[C@H](CSSC[C@@H](C(=O)N[C@H](C(=O)O)[C@@H](C)O)NC(=O)[C@H](CCCCN)NC(=O)[C@H](CCCNC(=N)N)NC(=O)[C@H](CCCNC(=N)N)NC(=O)[C@H](CO)NC3=O)NC(=O)[C@@H]2CCCN2C(=O)[C@H]([C@@H](C)CC)NC(=O)[C@H](CCCCN)NC(=O)[C@H](CCC(N)=O)NC1=O (H-RCLHAGAACSGPIQKIPCCGTCSRRKCT-OH; disulfide 2-19, 9-22, 18-27) | inactive | inactive | inactive | Active | inactive | Active | inactive | 10 | 7.1 | 1.8 | 97 | inactive | Not Active | inactive | inactive | inactive | inactive | inactive | inactive | inactive | inhibition [21]: inactive; inhibition [22]: inactive; inhibition (INH) [23]: Not Active; inhibition (INH) [24]: Not Active; inhibition [25]: inactive; inhibition [26]: inactive; inhibition (INH) [27]: Not Active; inhibition [28]: inactive; inhibition [29]: inactive; inhibition [30]: inactive; inhibition [31]: inactive; inhibition [32]: inactive; Ki [33]: 19.8 µM; Activity [34]: inactive |
